≈ marks a conversion by molar mass, not a printed value.

Series [1] in a line: Inhibition of sodium channel site 2 at 10 uM.
Series [2] has as its system Mus musculus. Nature of the series: Antialzheimer activity in CD1 mouse assessed as amyloid beta 42 level in brain at 30 mg/kg, po at 4 hrs by ELISA relative to control. Type of series: functional. In outline: (§1)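 Male CD1 SPF mice, fasted overnight, got a single oral dose of 10 or 30 mg/kg. At each time point the right brain hemisphere was homogenized in 0.4% DEA/50 mM NaCl with protease inhibitors and spun at 221300g for 50 min. The supernatant was neutralized with Tris-HCl pH 6.8. Aβ38 or Aβ42 was read by sandwich ELISA with a fluorogenic peroxidase substrate (ex 320/em 420 nm). Results are mean % change versus T = 0 h, n = 4.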
In general terms: In an ELISA, binding on a coated surface is turned into a signal by an enzyme label.

Series [3] in a line: Oral bioavailability in beagle dog at 5 mg/kg. The series is classed as ADME, organism-based, Canis lupus familiaris. The following applies: in vivo.
For series [4], the system named is Mus musculus. Nature of the series: Antialzheimer activity in CD1 mouse assessed as amyloid beta 38 level in brain at 10 mg/kg, po at 4 hrs by ELISA relative to control. The series is classed as functional. The gist of the method:
as §1

The nature of series [5]: Thermodynamic solubility in fed state simulated intestinal fluid. Type of series: physicochemical. To be noted: read-out: Therm_solubility. The gist of the method:
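Thermodynamic solubility was measured in pH 4.0 and pH 7.4 buffers, 0.01 N HCl, and fasted-state and fed-state simulated intestinal fluids (FaSSIF, FeSSIF). Results are in […].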

The test system of series [6] is Rattus norvegicus. Nature of the series: Antialzheimer activity in Sprague-Dawley rat assessed as amyloid beta 42 level in CSF at 10 mg/kg, po at 4 hrs by ELISA relative to control. Type of series: functional. The gist of the method:
(§2)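 Male Sprague-Dawley rats (180-220 g), fasted overnight, were given 10 mg/kg by gastric intubation as a 5 mg/mL suspension in 0.5% methocellulose. At 2, 4, 7 and 25 h, 50 μL CSF was taken from the cisterna magna under isoflurane, then brain was collected. Aβ37/38/40/42 were measured by MesoScale Discovery sandwich immunoassays. Results are mean % change versus T = 0 h, n = 5.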

Series [7] relates to Rattus norvegicus. Nature of the series: Antialzheimer activity in Sprague-Dawley rat assessed as amyloid beta 37 level in brain at 10 mg/kg, po at 2 hrs by ELISA relative to control. Type of series: functional. The gist of the method:
as §2

The test system of series [8] is Mus musculus. Nature of the series: Antialzheimer activity in CD1 mouse assessed as amyloid beta 38 level in brain at 30 mg/kg, po at 8 hrs by ELISA relative to control. The series is classed as functional. In outline:
as §1

For series [9], the system named is Rattus norvegicus. Nature of the series: Antialzheimer activity in Sprague-Dawley rat assessed as amyloid beta 37 level in CSF at 10 mg/kg, po at 2 hrs by ELISA relative to control. Type of series: functional. In outline:
as §2

A short description of series [10]: Drug metabolism in mouse liver microsomes at 1 uM after 15 mins by ion-trap mass spectrophotometry. The series is classed as ADME, Microsome. To be noted: read-out: Drug metabolism. A general note: Liver microsomes are vesicles of endoplasmic reticulum, rich in cytochrome P450 enzymes.

In turn, `COc1nc(Nc2cccc3c2nc(-c2ccc(F)cc2)n3C)ccc1-n1cnc(C)c1` returned an inhibition in series [1] of 60%. For the same molecule, the Activity in the series with Mus musculus [2] is 35%; with Mus musculus [4], 141%; with Rattus norvegicus [6], 66%; in the series with Rattus norvegicus [7] it was 502%; in the series on Mus musculus [8], 156%; with Rattus norvegicus [9], 735%. Besides, the bioavailability in series [3] turned out to be 64%. Moreover, the solubility thermodynamic in series [5] is 20 µg/mL (≈ 46.7 µM). In addition, the metabolised at 0.25 h, 1 µM in series [10] came out at 0%.

A word on the inhibition: it is the share of the control response that was lost under treatment. Read a high inhibition as a response far below the control. In general, bioavailability refers to the share of a dose that reaches the circulation, judged against a reference dose that is usually intravenous. A lower bioavailability goes with little systemic uptake.
